We go through ten molecules from ChEMBL document CHEMBL5244263, “Studies on fragment-based design of allosteric inhibitors of human factor XIa” (Bioorg Med Chem, 2020).

The target of assay [1] is T1, Coagulation factor XI (Homo sapiens, UniProt P03951). As to the kind of experiment: Inhibition of human FXIa using S-2366 as chromogenic substrate preincubated with enzyme for 10 mins followed by substrate addition by spectrophotometric analysis.
The target of assay [2] is Prothrombin (Homo sapiens) (UniProt P00734). As to the kind of experiment: Inhibition of human thrombin at 500 uM by chromogenic substrate hydrolysis assay.
Assay [3] addresses T2, Coagulation factor VII (Homo sapiens) (UniProt P08709).
T2 sequence (whole entry): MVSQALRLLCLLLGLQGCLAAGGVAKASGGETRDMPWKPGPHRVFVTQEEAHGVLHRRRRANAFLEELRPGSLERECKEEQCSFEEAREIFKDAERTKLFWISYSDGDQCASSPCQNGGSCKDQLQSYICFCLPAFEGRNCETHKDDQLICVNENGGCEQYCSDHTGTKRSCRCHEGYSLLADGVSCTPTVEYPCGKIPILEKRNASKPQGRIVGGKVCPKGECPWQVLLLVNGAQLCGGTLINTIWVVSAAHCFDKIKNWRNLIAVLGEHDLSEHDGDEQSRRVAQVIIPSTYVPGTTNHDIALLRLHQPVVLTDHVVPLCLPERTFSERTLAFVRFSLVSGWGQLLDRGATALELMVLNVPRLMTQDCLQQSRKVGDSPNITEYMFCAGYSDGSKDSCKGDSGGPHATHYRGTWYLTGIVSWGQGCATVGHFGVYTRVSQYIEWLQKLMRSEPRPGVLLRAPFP
Briefly: Inhibition of FVIIa (unknown origin) at 500 uM by chromogenic substrate hydrolysis assay.

Assay [4] has as its target Coagulation factor IX (Homo sapiens) (UniProt P00740). Briefly: Inhibition of human FIXa at 500 uM by chromogenic substrate hydrolysis assay.
In assay [5] the target is Coagulation factor X (Homo sapiens) (UniProt P00742). Briefly: Inhibition of human FXa using methoxycarbonyl-D-cyclohexylglycyl-Gly-Arg-p-nitroanilide as substrate at 500 uM by chromogenic substrate hydrolysis assay.
Chain of Coagulation factor X (Homo sapiens) (P00742 41-179 limits assumed): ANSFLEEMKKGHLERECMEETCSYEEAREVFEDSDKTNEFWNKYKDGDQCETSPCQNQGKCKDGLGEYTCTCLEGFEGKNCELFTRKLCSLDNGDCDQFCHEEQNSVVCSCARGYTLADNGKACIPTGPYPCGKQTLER
Chain of Coagulation factor X (Homo sapiens) (P00742 235-488 limits assumed): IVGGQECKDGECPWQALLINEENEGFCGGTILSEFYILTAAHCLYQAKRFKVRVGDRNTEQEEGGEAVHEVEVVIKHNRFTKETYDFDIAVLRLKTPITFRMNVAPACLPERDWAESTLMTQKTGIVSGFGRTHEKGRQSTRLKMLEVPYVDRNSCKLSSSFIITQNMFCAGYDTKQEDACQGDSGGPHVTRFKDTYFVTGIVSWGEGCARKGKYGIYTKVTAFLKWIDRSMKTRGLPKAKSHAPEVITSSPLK
The target of assay [6] is Plasma kallikrein (Homo sapiens) (UniProt P03952). As to the kind of experiment: Inhibition of Kallikrein in human plasma at 500 uM by chromogenic substrate hydrolysis assay. The format is cell-free.
Chain of Plasma kallikrein (Homo sapiens) (P03952 20-390 limits assumed): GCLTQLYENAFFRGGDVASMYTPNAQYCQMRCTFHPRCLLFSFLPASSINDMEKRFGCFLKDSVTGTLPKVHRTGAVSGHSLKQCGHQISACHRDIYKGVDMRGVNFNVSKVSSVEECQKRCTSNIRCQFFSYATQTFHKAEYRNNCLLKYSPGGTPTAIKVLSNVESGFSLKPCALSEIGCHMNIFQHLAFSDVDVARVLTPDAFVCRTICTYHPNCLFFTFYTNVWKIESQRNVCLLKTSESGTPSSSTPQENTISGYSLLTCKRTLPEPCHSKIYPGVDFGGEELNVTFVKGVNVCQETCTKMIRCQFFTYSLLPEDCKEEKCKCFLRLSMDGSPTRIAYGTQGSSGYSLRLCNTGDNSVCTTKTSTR
Chain of Plasma kallikrein (Homo sapiens) (P03952 391-638 limits assumed): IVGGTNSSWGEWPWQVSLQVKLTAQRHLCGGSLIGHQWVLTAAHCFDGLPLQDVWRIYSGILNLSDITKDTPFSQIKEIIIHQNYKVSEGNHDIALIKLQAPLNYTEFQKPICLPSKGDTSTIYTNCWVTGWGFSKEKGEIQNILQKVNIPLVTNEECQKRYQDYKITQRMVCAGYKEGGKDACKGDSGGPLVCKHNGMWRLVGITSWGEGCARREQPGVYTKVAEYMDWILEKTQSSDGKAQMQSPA
The species named for the next assay is Bos taurus. Briefly: Inhibition of bovine trypsin using S-2222 as chromogenic substrate at 500 uM by chromogenic substrate hydrolysis assay.
For assay [7], the target named is Chymotrypsinogen A (Bos taurus) (UniProt P00766). As to the kind of experiment: Inhibition of bovine alpha-chymotrypsin at 500 uM by chromogenic substrate hydrolysis assay.
In assay [8] the target is T1, Coagulation factor XI. Briefly: Inhibition of human FXIa using S-2366 as chromogenic substrate preincubated with enzyme for 10 mins followed by substrate addition by spectrophotometric analysis relative to control. Also on record: concentration or dose not given beside the values. A digest of the protocol:
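hFXIa (0.765 nM final) preincubated with inhibitor or reference solution for 10 min at 37 °C in pH 7.4 buffer (50 mM Tris-HCl, 150 mM NaCl, 0.1% PEG8000, 0.02% Tween80). S-2366 (345 μM final) then added, and residual activity read on a microplate reader.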

For assay [9], the species on record is Homo sapiens. Briefly: Selectivity for inhibition of human FXIa over human thrombin.
The species entered for assay [10] is Homo sapiens. Briefly: Selectivity for inhibition of human FXIa over FVIIa (unknown origin).
Assay [11] is filed under the species Homo sapiens. Briefly: Selectivity for inhibition of human FXIa over human FIXa.
For assay [12], the species on record is Homo sapiens. Briefly: Selectivity for inhibition of human FXIa over human FXa.
The species entered for assay [13] is Homo sapiens. Briefly: Selectivity for inhibition of human FXIa over Kallikrein in human plasma. It counts as cell-free.
Assay [14] in a line: Selectivity for inhibition of human FXIa over bovine trypsin.
The nature of assay [15]: Selectivity for inhibition of human FXIa over bovine alpha-chymotrypsin.

pIC50: −log10 of the molar value. The source made the active and inactive calls. The calls are words filed in the database; no cut-off is given here.

T1 sequence (P03951 19-387 limits assumed): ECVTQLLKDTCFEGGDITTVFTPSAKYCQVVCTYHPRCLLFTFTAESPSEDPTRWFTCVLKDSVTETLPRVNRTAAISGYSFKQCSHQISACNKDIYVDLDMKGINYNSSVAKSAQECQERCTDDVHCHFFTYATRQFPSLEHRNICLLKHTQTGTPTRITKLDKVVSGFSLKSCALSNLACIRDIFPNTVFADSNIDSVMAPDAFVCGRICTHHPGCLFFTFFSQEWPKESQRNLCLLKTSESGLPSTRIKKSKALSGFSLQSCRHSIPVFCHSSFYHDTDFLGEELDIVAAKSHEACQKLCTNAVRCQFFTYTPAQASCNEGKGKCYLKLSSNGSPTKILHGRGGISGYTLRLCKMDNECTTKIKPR
T1 sequence (P03951 388-625 limits assumed): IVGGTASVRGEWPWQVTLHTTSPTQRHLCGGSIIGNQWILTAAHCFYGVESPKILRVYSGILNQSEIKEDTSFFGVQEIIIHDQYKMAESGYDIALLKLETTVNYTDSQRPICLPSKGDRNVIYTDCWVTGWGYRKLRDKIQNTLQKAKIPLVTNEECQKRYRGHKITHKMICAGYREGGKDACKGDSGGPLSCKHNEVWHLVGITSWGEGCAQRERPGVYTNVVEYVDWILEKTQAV
Chain of Coagulation factor IX (Homo sapiens) (P00740 47-191 limits assumed): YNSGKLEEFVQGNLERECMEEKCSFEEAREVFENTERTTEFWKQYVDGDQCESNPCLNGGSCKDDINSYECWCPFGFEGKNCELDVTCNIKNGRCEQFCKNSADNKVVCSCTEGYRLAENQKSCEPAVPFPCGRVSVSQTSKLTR
Chain of Coagulation factor IX (Homo sapiens) (P00740 227-461 limits assumed): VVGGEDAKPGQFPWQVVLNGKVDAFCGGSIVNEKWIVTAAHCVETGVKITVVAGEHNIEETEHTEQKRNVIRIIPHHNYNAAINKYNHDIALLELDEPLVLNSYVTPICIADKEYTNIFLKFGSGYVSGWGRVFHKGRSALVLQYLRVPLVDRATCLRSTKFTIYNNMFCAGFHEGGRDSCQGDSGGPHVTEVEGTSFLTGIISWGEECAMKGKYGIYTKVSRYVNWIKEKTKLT

For orientation: pIC50 means −log10 of the IC50, conventionally taken in molar units. Broadly, the inhibition is the change of the read-out against control, counted positive when it falls. Regarding `O=c1c(OS(=O)(=O)O)c(-c2ccc(OS(=O)(=O)O)c(OS(=O)(=O)O)c2)oc2cc(OS(=O)(=O)O)cc(OCc3cn(CCCCCCCCCn4c(-c5ccc(OS(=O)(=O)O)cc5)nc5ccccc5c4=O)nn3)c12`, at Coagulation factor XI [1], the pIC50 is 4.43. The inhibition entry (in assay [2]; in assay [3]; in assay [4]; in assay [5]; in assay [6]; in the assay listed under Bos taurus) was “inactive” each time. Further, in assay [7], the inhibition result is “inactive”.

In the case of `O=c1c2ccccc2nc(-c2ccc(OS(=O)(=O)O)cc2)n1CCCCCCCn1cc(Cn2c(-c3ccc(OS(=O)(=O)O)cc3)nc3ccccc3c2=O)nn1`, the pIC50 at Coagulation factor XI [1] is 4.29. In addition, the inhibition on Coagulation factor XI [8] worked out at 103%. For the same molecule, the inhibition entry (in assay [2]; in assay [3]; in assay [4]; in [5]; in assay [6]; in the assay filed under Bos taurus) was “inactive” each time. Besides, the inhibition entry in assay [7] was “inactive”. Also, the Selectivity ratio (in the assay listed under Homo sapiens [9]; in the assay filed under Homo sapiens [10]; in the assay listed under Homo sapiens [11]; in the assay filed under Homo sapiens [12]; in the assay filed under Homo sapiens [13]; in assay [14]) was above 63 throughout. The Selectivity ratio in assay [15] was above 63.

Molecule `O=c1c2ccccc2nc(-c2ccc(OS(=O)(=O)O)cc2)n1CCCCCCCCCCCCn1cc(Cn2c(-c3ccc(OS(=O)(=O)O)cc3)nc3ccccc3c2=O)nn1` showed a pIC50 against Coagulation factor XI [1] of 4.46. Moreover, the inhibition on Coagulation factor XI [8] was found to be 112%. The inhibition result (in assay [2]; in assay [3]; in assay [4]; in assay [5]; in assay [6]; in the assay filed under Bos taurus) was “inactive” throughout. For the same molecule, the inhibition result in assay [7] was “inactive”. The Selectivity ratio (in the assay filed under Homo sapiens [9]; in the assay listed under Homo sapiens [10]; in the assay listed under Homo sapiens [11]; in the assay filed under Homo sapiens [12]; in the assay filed under Homo sapiens [13]; in assay [14]) was above 63 throughout. For the same molecule, in assay [15], the Selectivity ratio is above 63.

Molecule `O=c1c2ccccc2nc(-c2ccc(OS(=O)(=O)O)cc2)n1CCCCCCCCCCCn1cc(Cn2c(-c3ccc(OS(=O)(=O)O)cc3)nc3ccccc3c2=O)nn1` gave a pIC50 on Coagulation factor XI [1] of 4.52. In addition, on Coagulation factor XI [8], the inhibition is 98%. Further, the inhibition result (in assay [2]; in assay [3]; in [4]; in [5]; in [6]; in the assay listed under Bos taurus) was “inactive” in each case. Besides, the inhibition result in assay [7] is “inactive”. Further, the Selectivity ratio (in the assay listed under Homo sapiens [9]; in the assay filed under Homo sapiens [10]; in the assay filed under Homo sapiens [11]; in the assay listed under Homo sapiens [12]; in the assay filed under Homo sapiens [13]; in [14]) was above 63 in each case. Also, the Selectivity ratio in assay [15] is above 63.

For `O=c1c2ccccc2nc(-c2ccc(OS(=O)(=O)O)cc2)n1CCCCCCn1c(-c2ccc(OS(=O)(=O)O)cc2)nc2ccccc2c1=O`, the pIC50 on Coagulation factor XI [1] is 4.47. Besides, the inhibition against Coagulation factor XI [8] amounted to 87%. For the same molecule, the inhibition result (in [2]; in [3]; in assay [4]; in [5]; in assay [6]; in the assay filed under Bos taurus) was “inactive” each time. Moreover, the inhibition result in assay [7] is “inactive”. The Selectivity ratio (in the assay filed under Homo sapiens [9]; in the assay listed under Homo sapiens [10]; in the assay listed under Homo sapiens [11]; in the assay filed under Homo sapiens [12]; in the assay filed under Homo sapiens [13]; in assay [14]) was above 63 throughout. In [15], the Selectivity ratio was above 63.

As for `O=c1c2ccccc2nc(-c2cccc(OS(=O)(=O)O)c2)n1Cc1cccc(Cn2c(-c3cccc(OS(=O)(=O)O)c3)nc3ccccc3c2=O)c1`, the pIC50 at Coagulation factor XI [1] is 4.22. The inhibition on Coagulation factor XI [8] amounted to 92%. For the same molecule, the inhibition entry (in assay [2]; in assay [3]; in assay [4]; in assay [5]; in assay [6]; in the assay listed under Bos taurus) was “inactive” throughout. Also, in assay [7], the inhibition result is “inactive”. For the same molecule, the Selectivity ratio (in the assay listed under Homo sapiens [9]; in the assay listed under Homo sapiens [10]; in the assay filed under Homo sapiens [11]; in the assay filed under Homo sapiens [12]; in the assay filed under Homo sapiens [13]; in assay [14]) was above 63 each time. Also, the Selectivity ratio in assay [15] is above 63.

Take `O=c1c2ccccc2nc(-c2cccc(OS(=O)(=O)O)c2)n1CCCCCn1c(-c2cccc(OS(=O)(=O)O)c2)nc2ccccc2c1=O`: the pIC50 against Coagulation factor XI [1] is 4.05. Moreover, the inhibition on Coagulation factor XI [8] was 96%. For the same molecule, the inhibition entry (in assay [2]; in assay [3]; in [4]; in assay [5]; in [6]; in the assay filed under Bos taurus) was “inactive” in each case. The inhibition entry in assay [7] is “inactive”. For the same molecule, the Selectivity ratio (in the assay filed under Homo sapiens [9]; in the assay listed under Homo sapiens [10]; in the assay filed under Homo sapiens [11]; in the assay listed under Homo sapiens [12]; in the assay listed under Homo sapiens [13]; in assay [14]) was above 63 each time. Also, the Selectivity ratio in assay [15] was above 63.

Regarding `O=c1c(OS(=O)(=O)O)c(-c2ccc(OS(=O)(=O)O)c(OS(=O)(=O)O)c2)oc2cc(OS(=O)(=O)O)cc(OCc3cn(CCCCCCCCn4c(-c5ccc(OS(=O)(=O)O)cc5)nc5ccccc5c4=O)nn3)c12`, the pIC50 against Coagulation factor XI [1] was 3.88. Also, the inhibition entry (in assay [2]; in [3]; in assay [4]; in assay [5]; in assay [6]; in the assay filed under Bos taurus) was “inactive” each time. Further, the inhibition entry in assay [7] is “inactive”.

For `O=c1c(OS(=O)(=O)O)c(-c2ccc(OS(=O)(=O)O)c(OS(=O)(=O)O)c2)oc2cc(OS(=O)(=O)O)cc(OCc3cn(CCCCCCCn4c(-c5ccc(OS(=O)(=O)O)cc5)nc5ccccc5c4=O)nn3)c12`, at Coagulation factor XI [1], the pIC50 is 3.86. Further, the inhibition result (in assay [2]; in [3]; in assay [4]; in [5]; in assay [6]; in the assay listed under Bos taurus) was “inactive” throughout. Moreover, the inhibition result in [7] is “inactive”.

On to `O=c1c(OS(=O)(=O)O)c(-c2ccc(OS(=O)(=O)O)c(OS(=O)(=O)O)c2)oc2cc(OS(=O)(=O)O)cc(OCc3cn(CCCCCCCCCCn4c(-c5ccc(OS(=O)(=O)O)cc5)nc5ccccc5c4=O)nn3)c12`, for which the pIC50 on Coagulation factor XI [1] is 4.29. In addition, the inhibition entry (in [2]; in assay [3]; in assay [4]; in [5]; in assay [6]; in the assay filed under Bos taurus) was “inactive” in each case. Besides, in [7], the inhibition result was “inactive”.
